Experimental data as given in the M2OR odorant receptor database.

The compounds below were run against T1, OR2W1 (Homo sapiens) (UniProt Q9Y3N9). Conditions: stereoisomer not certain.
T1 sequence (whole entry): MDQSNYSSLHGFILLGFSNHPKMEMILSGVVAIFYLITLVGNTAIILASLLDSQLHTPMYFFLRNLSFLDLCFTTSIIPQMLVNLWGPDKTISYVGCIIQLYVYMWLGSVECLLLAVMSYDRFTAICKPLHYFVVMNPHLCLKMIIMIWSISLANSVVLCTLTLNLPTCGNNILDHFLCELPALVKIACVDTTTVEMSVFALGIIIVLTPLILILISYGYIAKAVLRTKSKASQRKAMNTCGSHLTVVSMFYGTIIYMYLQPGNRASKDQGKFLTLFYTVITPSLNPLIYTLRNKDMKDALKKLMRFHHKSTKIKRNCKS
Outline: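 Assay methods differ from source to source, frequently being transient luciferase assays in mammalian cell lines. For each receptor–molecule pair, the label responsive (active) applies when the original authors judged the measured signal statistically different from baseline, and non-responsive (inactive) applies otherwise.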

SMILES	odorant receptor agonist call
CCCCCCCCS	active
CC(C)=CCCC(C)CCO (centres undefined)	active
CCC(=O)C1=NCCC1	inactive
C=C1CCC2CC1C2(C)C (centres undefined)	inactive
CCCCCCCCC(=O)O	active
CCOC(C)=O	inactive
Cc1ccc(O)cc1	inactive
CC(=O)OCC=C(C)C	active
CCO	inactive
CCc1ccc(O)c(OC)c1	inactive
CC(=O)Oc1ccccc1	inactive
COc1nccnc1C(C)C	inactive
CC(C)CCO	inactive
Cc1occc1S	inactive
C=C(C)C1CCC(C)C(=O)C1 (centres undefined)	active
COC1=C(C)OC(C)C1=O (centres undefined)	inactive
CC=CC(=O)C1=C(C)CCCC1(C)C	inactive

SMILES	odorant receptor agonist call
CCCC=CC=O	inactive
CC(C)CC=O	inactive
CCCCC(=O)CC	active
O=C(O)C=Cc1ccc(O)cc1	inactive
CSC	inactive
CCCCCCCCCC(=O)[O-].[H+]	inactive
CC(=O)c1ccccc1N	inactive
CC(C)CO	inactive
CCCCOC(=O)C(C)OC(=O)CCC (centres undefined)	inactive
CCCCCCCCC=CC=O	inactive
C=Cc1ccc(OCCCCOc2ccc(C=C)cc2)cc1	inactive
CC=CC(=O)C(C)CC (centres undefined)	inactive
CC(=O)CC(C)(C)S	inactive
c1ccccc1	inactive
CCC(S)C(C)=O (centres undefined)	inactive
CCC(C(=O)O)c1ccccc1 (centres undefined)	inactive
CC(=O)C(C)C(C)=O	inactive
